Laboratory results: ChEMBL document CHEMBL1143889, “N-Phenyl and N-phenylalkyl-maleimides acting against Candida spp.: time-to-kill, stability, interaction with maleamic acids” (2008)
In brackets after ≈: the same amount, converted by molar mass. Activity calls are given as the source filed them. The calls are words filed in the database; no cut-off is given here.

Columns and labels:
[1] = tested on: Torulaspora delbrueckii; experiment: Antifungal activity against Candida coliculosa C 122-2000 after 48 hrs by CLSI M27-A2 method; format: functional
Outline: (§1)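 Broth microdilution per CLSI M27-A2 in RPMI-1640, with twofold dilutions giving final 250–0.98 µg/mL. The inoculum was modified to 1–5 × 10⁴ CFU/mL instead of 1–5 × 10³, with ketoconazole and amphotericin B as positive controls. MIC was the lowest concentration giving total growth inhibition, read visually. Strains were grown on Sabouraud-chloramphenicol agar for 24 h at 37 °C.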

[2] = tested on: Candida albicans; experiment: Antifungal activity against Candida albicans ATCC 10231 pre-incubated for 4 days analysed after 24 hrs by CLSI M27-A2 method; format: functional
Outline: (§2)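 Twofold maleimide dilutions (1000–0.98 µg/mL) in complete M27-A2 medium without inoculum were held at 37 °C, with one plate row filled on each of 7 consecutive days to give 0–7 days of pre-incubation. All wells were then inoculated with C. albicans ATCC 10231 at 1–5 × 10⁴ CFU/mL and incubated for 24 h at 37 °C. MIC was read per row, in duplicate.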

[3] = tested on: Pichia kudriavzevii; experiment: Antifungal activity against Candida krusei C 117-2000 after 48 hrs by CLSI M27-A2 method; format: functional; outline: as §1
[4] = tested on: Candida albicans; experiment: Antifungal activity against Candida albicans C 128-2000 after 48 hrs by CLSI M27-A2 method; format: functional; outline: as §1
[5] = tested on: Candida albicans; experiment: Antifungal activity against Candida albicans ATCC 10231 pre-incubated for 2 days analysed after 24 hrs by CLSI M27-A2 method; format: functional; outline: as §2
[6] = tested on: Candida albicans; experiment: Antifungal activity against Candida albicans ATCC 10231 preincubated for 7 days analysed after 24 hrs by CLSI M27-A2 method; format: functional; outline: as §2
[7] = tested on: Candida albicans; experiment: Antifungal activity against Candida albicans C 126-2000 after 48 hrs by CLSI M27-A2 method; format: functional; outline: as §1
[8] = tested on: Candida albicans; experiment: Antifungal activity against Candida albicans ATCC 10231 after 48 hrs by CLSI M27-A2 method; format: functional; details: ATCC 10231, 48 h; outline: as §1
[9] = tested on: Candida parapsilosis; experiment: Antifungal activity against Candida parapsilosis C 124-2000 after 48 hrs by CLSI M27-A2 method; format: functional; details: Lodderomyces parapsilosis; outline: as §1
[10] = tested on: Candida albicans; experiment: Antifungal activity against Candida albicans ATCC 10231 after 24 hrs by CLSI M27-A2 method; format: functional; details: ATCC 10231, 24 h; outline: as §1
[11] = tested on: Candida albicans; experiment: Antifungal activity against Candida albicans ATCC 10231 pre-incubated for 6 days analysed after 24 hrs by CLSI M27-A2 method; format: functional; outline: as §2
[12] = tested on: Candida albicans; experiment: Antifungal activity against Candida albicans C 125-2000 after 48 hrs by CLSI M27-A2 method; format: functional; outline: as §1
[13] = tested on: Candida albicans; experiment: Antifungal activity against Candida albicans ATCC 10231 pre-incubated for 1 day analysed after 24 hrs by CLSI M27-A2 method; format: functional; outline: as §2
[14] = tested on: Candida albicans; experiment: Antifungal activity against Candida albicans ATCC 10231 pre-incubated for 3 days analysed after 24 hrs by CLSI M27-A2 method; format: functional; outline: as §2
[15] = tested on: Candida albicans; experiment: Antifungal activity against Candida albicans ATCC 10231 pre-incubated for 5 days analysed after 24 hrs by CLSI M27-A2 method; format: functional; outline: as §2
[16] = tested on: Candida albicans; experiment: Antifungal activity against Candida albicans C 127-2000 after 48 hrs by CLSI M27-A2 method; format: functional; outline: as §1
[17] = tested on: Kluyveromyces marxianus; experiment: Antifungal activity against Candida kefyr C 123-2000 after 48 hrs by CLSI M27-A2 method; format: functional; outline: as §1
[18] = tested on: Candida tropicalis; experiment: Antifungal activity against Candida tropicalis C 137-1997 after 48 hrs by CLSI M27-A2 method; format: functional; outline: as §1
[19] = tested on: Candida albicans; experiment: Antifungal activity against Candida albicans C 130-2000 after 48 hrs by CLSI M27-A2 method; format: functional; outline: as §1
[20] = tested on: Candida albicans; experiment: Antifungal activity against Candida albicans C 129-2000 after 48 hrs by CLSI M27-A2 method; format: functional; outline: as §1
[21] = tested on: Candida albicans; experiment: Antifungal activity against Candida albicans ATCC 10231 within 90 mins by time-to-kill study; format: functional, organism-based
Outline: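 C. albicans ATCC 10231 (2–2.5 × 10⁴ CFU/mL) in 5 mL RPMI-1640 was exposed to 1× MFC of compound at 37 °C with agitation. 10 µL samples taken at 0, 30, 60, 90 and 120 min, and at 4, 8, 12 and 24 h, were plated on drug-free SDA and colonies counted after 24–48 h at 37 °C. Run in duplicate.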

[22] = tested on: Nakaseomyces glabratus; experiment: Antifungal activity against Candida glabrata C 115-2000 after 48 hrs by CLSI M27-A2 method; format: functional; outline: as §1
[23] = tested on: Clavispora lusitaniae; experiment: Antifungal activity against Candida lusitaniae C 131-2000 after 48 hrs by CLSI M27-A2 method; format: functional; outline: as §1

SMILES	MFC [1]	MIC [1]	MIC [2]	MFC [3]	MIC [3]	MFC [4]	MIC [4]	MIC [5]	MIC [6]	MIC [7]	MIC [8]	MIC [9]	MIC [12]	MIC [16]	MIC [17]	MIC [18]	MIC [19]	MIC [20]	MIC [22]	MIC [23]	further results
O=C1C=CC(=O)N1c1ccccc1	3.9 µg/mL (≈ 22.5 µM)	1.95 µg/mL (≈ 11.3 µM)	15.8 µg/mL (≈ 91 µM)	1.95 µg/mL (≈ 11.3 µM)	1.95 µg/mL (≈ 11.3 µM)	3.9 µg/mL (≈ 22.5 µM)	0.97 µg/mL (≈ 5.6 µM)	3.9 µg/mL (≈ 22.5 µM)	500 µg/mL (≈ 2890 µM)	0.97 µg/mL (≈ 5.6 µM)	3.9 µg/mL (≈ 22.5 µM)	1.95 µg/mL (≈ 11.3 µM)	0.48 µg/mL (≈ 2.77 µM)	0.97 µg/mL (≈ 5.6 µM)	1.95 µg/mL (≈ 11.3 µM)	7.81 µg/mL (≈ 45.1 µM)	0.48 µg/mL (≈ 2.77 µM)	0.48 µg/mL (≈ 2.77 µM)	1.95 µg/mL (≈ 11.3 µM)	3.9 µg/mL (≈ 22.5 µM)	MFC [7]: 3.9 µg/mL (≈ 22.5 µM); MFC [8]: 7.8 µg/mL (≈ 45 µM); MFC [9]: 3.9 µg/mL (≈ 22.5 µM); MIC [10]: 3.9 µg/mL (≈ 22.5 µM); MIC [11]: 125 µg/mL (≈ 722 µM); MFC [12]: 1.95 µg/mL (≈ 11.3 µM); MIC [13]: 3.9 µg/mL (≈ 22.5 µM); MIC [14]: 7.8 µg/mL (≈ 45 µM); MIC [15]: 62.5 µg/mL (≈ 361 µM); MFC [16]: 1.95 µg/mL (≈ 11.3 µM); MFC [17]: 3.9 µg/mL (≈ 22.5 µM); MFC [18]: 15.8 µg/mL (≈ 91 µM); MFC [19]: 1.95 µg/mL (≈ 11.3 µM); MFC [20]: 1.95 µg/mL (≈ 11.3 µM); Activity [21]: Active; MFC [22]: 3.9 µg/mL (≈ 22.5 µM); MFC [23]: 7.8 µg/mL (≈ 45 µM)
O=C(O)/C=C\C(=O)NCCc1ccccc1		> 250 µg/mL			> 250 µg/mL		> 250 µg/mL			> 250 µg/mL	> 250 µg/mL	> 250 µg/mL	> 250 µg/mL	> 250 µg/mL	> 250 µg/mL	> 250 µg/mL	> 250 µg/mL	> 250 µg/mL	> 250 µg/mL	> 250 µg/mL	
O=C1C=CC(=O)N1Cc1ccccc1	7.81 µg/mL (≈ 41.7 µM)	1.95 µg/mL (≈ 10.4 µM)	15.8 µg/mL (≈ 84.1 µM)	3.9 µg/mL (≈ 20.8 µM)	3.9 µg/mL (≈ 20.8 µM)	3.9 µg/mL (≈ 20.8 µM)	1.95 µg/mL (≈ 10.4 µM)	7.8 µg/mL (≈ 41.7 µM)	500 µg/mL (≈ 2670 µM)	0.97 µg/mL (≈ 5.18 µM)	3.9 µg/mL (≈ 20.8 µM)	1.95 µg/mL (≈ 10.4 µM)	0.97 µg/mL (≈ 5.18 µM)	1.95 µg/mL (≈ 10.4 µM)	3.9 µg/mL (≈ 20.8 µM)	15.8 µg/mL (≈ 84.1 µM)	0.97 µg/mL (≈ 5.18 µM)	1.95 µg/mL (≈ 10.4 µM)	1.95 µg/mL (≈ 10.4 µM)	1.95 µg/mL (≈ 10.4 µM)	MFC [7]: 3.9 µg/mL (≈ 20.8 µM); MFC [8]: 7.8 µg/mL (≈ 41.7 µM); MFC [9]: 3.9 µg/mL (≈ 20.8 µM); MIC [10]: 3.9 µg/mL (≈ 20.8 µM); MIC [11]: 250 µg/mL (≈ 1340 µM); MFC [12]: 1.95 µg/mL (≈ 10.4 µM); MIC [13]: 3.9 µg/mL (≈ 20.8 µM); MIC [14]: 7.8 µg/mL (≈ 41.7 µM); MIC [15]: 125 µg/mL (≈ 668 µM); MFC [16]: 3.9 µg/mL (≈ 20.8 µM); MFC [17]: 3.9 µg/mL (≈ 20.8 µM); MFC [18]: 32.2 µg/mL (≈ 172 µM); MFC [19]: 1.95 µg/mL (≈ 10.4 µM); MFC [20]: 3.9 µg/mL (≈ 20.8 µM); Activity [21]: Active; MFC [22]: 1.95 µg/mL (≈ 10.4 µM); MFC [23]: 3.9 µg/mL (≈ 20.8 µM)
